Article PMC6146380 (Acta Pharmaceutica Sinica. B, 2018)
Structures can show the parent of a compound that is named as a salt. Where two headings read alike, the source gives them in different places.

Assays:
U87 cells = test: Cellular uptake of FITC-labeled peptides by flow cytometry, U87; assay type: cell-based, human; conditions: 5 × 10^−6 mol/L, 4 h
How it was run: (§1)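 Cells grown in DMEM with 10% FBS at 37 °C, 5% CO₂. Seeded at 8 × 10⁴ cells/well and incubated overnight. FITC-labeled peptides (N-terminal Cys–maleimide-FITC) added at a final 5 × 10⁻⁶ mol/L for 4 h. Cells then trypsinized, centrifuged, resuspended in PBS and analysed by flow cytometry. Fluorescence signal compared between labeled peptides.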

A549 cells [1] = test: Cellular uptake of FITC-labeled peptides by flow cytometry, A549; assay type: cell-based, human; conditions: 5 × 10^−6 mol/L, 4 h
How it was run: as §1

HUVEC = test: Cellular uptake of FITC-labeled peptides by flow cytometry, HUVEC; assay type: cell-based, human; conditions: 5 × 10^−6 mol/L, 4 h
How it was run: as §1

C6 cells = test: Cellular uptake of FITC-labeled peptides by flow cytometry, C6; assay type: cell-based, rat; conditions: 5 × 10^−6 mol/L, 4 h
How it was run: as §1

A549 cells [2] = test: MTT cytotoxicity assay; assay type: cell-based, human; conditions: read-out: IC50 (in vitro cytotoxicity)
How it was run: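 A549 cells seeded at 5 × 10³/well in DMEM with 10% FBS and antibiotics, preincubated 24 h at 37 °C, 5% CO₂. Test drug in PBS added at various concentrations for 48 h; untreated controls received fresh medium. MTT (5 mg/mL stock) added for 4 h, formazan dissolved in DMSO, absorbance read at 490 nm. Triplicate measurements.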

FITC-D(CRGERPPR)
mean fluorescent intensity, times higher than FITC-D(CRPPREGR) (U87 cells): 3.5 times | mean fluorescent intensity, times higher than that of FITC-CRGERPPR (U87 cells): 3.3 times | FITC-positive ratio, times higher than that of FITC-CRGERPPR (A549 cells [1]): 1.6 times | FITC-positive ratio, times higher than that of FITC-D(CRPPREGR) (A549 cells [1]): 1.3 times | mean fluorescent intensity, times higher than that of FITC-CRGERPPR (HUVEC): ~13.1 times | mean fluorescent intensity, times higher than that of FITC-D(CRPPREGR) (HUVEC): 5.7 times | mean fluorescent intensity, times higher than FITC-D(CRPPREGR) (C6 cells): 2.9 times | mean fluorescent intensity, times higher than that of FITC-CRGERPPR (C6 cells): 5.4 times

Nc1ccn([C@@H]2O[C@H](CO)[C@@H](O)C2(F)F)c(=O)n1 [gemcitabine, Gemcitabine hydrochloride]
IC50 (A549 cells [2]; Homo sapiens, A549, 48 h): 4.83 µM

N.N.O=C([O-])C1(C(=O)[O-])CCC1.[Pt+2] [carboplatin]
IC50 (A549 cells [2]; A549 cells, MTT assay, 48 h treatment, triplicate): 138 µM
